Rows were chosen to be rich in hits. Some 1.8% of all compounds tested hit in one or more screens of this group.
M4 ag: agonists of human muscarinic M4 receptor (CHRM4) | P08173 | CHO-K1 hM4/Gqi5, Fluo-8 calcium fluorescence; vehicle 0%, full acetylcholine response 100% | activation, % at 3 µM | 0.14% of 360,000 active | AID 624127;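 active = activation above the run mean over all test wells plus 3 SD, cut at about 32% in these data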;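 note: peak over basal fluorescence ratio per well then scaled between controls; 0% = DMSO wells and 100% = acetylcholine at EC100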
Target sequence (P08173 whole entry, looked up): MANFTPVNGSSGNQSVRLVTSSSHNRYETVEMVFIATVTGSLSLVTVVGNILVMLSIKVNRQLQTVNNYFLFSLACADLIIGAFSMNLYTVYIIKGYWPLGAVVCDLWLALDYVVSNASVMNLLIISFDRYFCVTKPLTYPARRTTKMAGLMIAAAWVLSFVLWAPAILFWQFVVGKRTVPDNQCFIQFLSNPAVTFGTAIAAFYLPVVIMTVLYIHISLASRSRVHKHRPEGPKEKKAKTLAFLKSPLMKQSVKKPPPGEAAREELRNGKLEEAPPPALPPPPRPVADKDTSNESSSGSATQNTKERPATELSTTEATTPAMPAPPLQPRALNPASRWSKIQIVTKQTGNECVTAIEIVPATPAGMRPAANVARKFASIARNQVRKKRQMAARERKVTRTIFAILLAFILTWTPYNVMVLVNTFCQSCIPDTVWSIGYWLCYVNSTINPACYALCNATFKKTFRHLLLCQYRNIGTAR
CHRM4 PAM: positive allosteric modulators of human muscarinic M4 receptor | P08173 | CHO-K1 hM4/Gqi5, Fluo-8 calcium fluorescence, ACh EC20; 0% = ACh EC20, 100% = maximal ACh | activation, % at 3 µM | 0.4% of 360,000 active | AID 624126;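 active = activation above its plate's cutoff, the mean activation of sample wells plus 3 SD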
M5 antag: antagonists of human muscarinic M5 receptor (CHRM5) | CHO-hM5 cells, Fluo-8 calcium fluorescence, ACh EC80 | inhibition, % at 3 µM | 0.59% of 360,000 active | AID 624040;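 active = inhibition above a per-plate cutoff, the mean of that plate's test compounds plus 3 SD, cut at about 27% in these data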;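 note: 0% = acetylcholine EC80 with DMSO and 100% = DMSO without agonist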
CHRM5 agonist: agonists of human muscarinic M5 receptor (CHRM5); P08912; CHO-K1 hM5 cells, Fluo-8 calcium fluorescence; 0% DMSO wells, 100% maximal acetylcholine response; AID 624037; 0.19% of 360,000 active; activation, % at 3 µM;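 active = activation above the run's mean over test compounds plus 3 SD, cut at about 23% in these data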;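 note: signal is peak over basal fluorescence ratio across the kinetic read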
M4 antag: CHRM4 antagonism in calcium assay; P08173; inhibition, % at 3 µM; 0.73% of 360,000 active; AID 624125; CHO-hM4 cells, ACh EC80, Fluo-8 calcium fluorescence;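 active = inhibition above its plate's cutoff, the mean inhibition of sample wells plus 3 SD, cut at about 27% in these data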;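 note: 0% = acetylcholine EC80 with DMSO and 100% = DMSO without agonist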
CHRM5 PAM: potentiates acetylcholine response at human M5 receptor; 0.3% of 360,000 active; AID 624038; activation, % at 3 µM; P08912; CHO-K1 hM5, Fluo-8 calcium, ACh EC20 PAM; 0% = ACh EC20, 100% = ACh EC100;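 active = activation above the run cutoff, the mean activation of all test compounds plus 3 SD, cut at about 18% in these data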
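Test system: CHO-K1 hM5 cells / Doses: single-point, 3 µM nominal / Times: Post-acetylcholine fluorescence recording 140 s / Technique: Fluo-8 calcium fluorescence / Measure: Max/basal fluorescence ratio as % of EC20–EC100 ACh window / Benchmarks: low control EC20 acetylcholine (0%), high control EC100 acetylcholine (100%) / Replicates: one well per compound, no replicates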
* hit, by the source's call.

SMILES	M4 ag	CHRM4 PAM	M5 antag	CHRM5 agonist	M4 antag	CHRM5 PAM
CCc1ccc(C(=O)NNC(=O)c2cccc(N3C(=O)CCC3=O)c2)cc1	0	1	4	1	2	7
Cc1ccc(OCCCN2CCC(C(O)(c3ccccc3)c3ccccc3)CC2)cc1	25	-14	77*	2	62*	-24
CCOc1ccc(NC(=O)CCn2c(=S)oc3ccccc32)cc1	1	27*	20	-1	18	9
CC(C)C[C@@H](CO)N(Cc1ccccc1)S(=O)(=O)N(Cc1ccccc1)[C@@H](CO)CC(C)C	10	-14	16	-1	26	-21
Cc1cccc(CCN2C(Nc3ccccc3)=NC[C@@H]2CC(C)C)c1	137*	-23	15	58*	59*	-43
O=C(Nc1csc([N+](=O)[O-])c1)Nc1c(Cl)cccc1Cl	12	-9	15	6	15	-12
NS(=O)(=O)c1ccc(CCNCc2cc(Br)ccc2OCc2ccccc2F)cc1	30	-16	28*	0	28*	-20
C#CCN(C[C@H]1[C@H](OC(=O)NCc2ccccc2F)[C@H](OC(=O)NCc2ccccc2F)C[C@@H](C(=O)OC)[C@H]1C(=O)OC)S(=O)(=O)c1ccc(C)cc1	1	3	1	0	-6	-3
COC(=O)c1cc2c(ccn2-c2ccc(F)cc2)n1Cc1ccc(OC(C)=O)cc1	1	29	1	7	-9	6
Oc1[nH]c2ccccc2c1N=Nc1ccccn1	1	7	11	3	-8	1
CCC1(c2ccc(F)cc2)NC(=O)N(CC(=O)N2CCc3ccccc32)C1=O (stereo not given)	32	-2	-1	38*	-10	-8
COc1cccc(NS(=O)(=O)c2ccc(-n3cccn3)cc2)c1	26	-12	18	4	31*	-14
CN(C)CCCNCCCNC(=O)/C(=N\O)c1ccccc1	1	33*	1	-5	-17	6
COC(=O)CCC(NS(=O)(=O)OCC(Cl)(Cl)Cl)c1ccccc1 (stereo not given)	1	-2	-1	-2	-3	5
O=C(Cn1c(=O)cnc2ccccc21)NCC(=O)Nc1ccc(F)c(F)c1	2	9	-4	-1	-26	-2
Cc1ccc(NS(=O)(=O)c2ccc(C(=O)OCC(=O)Nc3cc(C)on3)cc2)cc1	19	-5	4	26*	7	2
CC(C)(C)OC(=O)N1CCN(C(=O)c2[nH]cnc2C(=O)Nc2nccs2)CC1	1	10	0	3	7	1
O=C(Nc1c(Cl)cccc1Cl)Oc1cccc2cccnc12	2	3	-4	-3	-4	1
O=C(NC(=S)Nc1cccc(O)c1)C1CCCCC1	-1	11	4	-3	3	-1
COc1cc(NC(=O)c2ccc(=O)[nH]n2)cc(OC)c1OC	2	4	0	-2	-5	4
O=C(c1cccs1)N1CCc2ccccc2C1	1	3	-9	-8	-12	1
CCN(C(=O)c1ccc(NC(C)=O)cc1)c1ccccc1	0	19*	-6	2	-19	-1
O=C(COC(=O)C1COc2ccccc2O1)Nc1cccc(Cl)c1 (stereo not given)	1	0	18	-1	6	-7
CCOC(=O)c1sc(NC(=O)CN2C(=O)NC3(CCCCCCC3)C2=O)c(C(=O)OCC)c1C	0	11	-2	0	27*	2
C/C(=N\NC(=O)CSc1nc2ccccc2s1)c1ccco1	1	5	8	1	2	21*
SMILES	M4 ag	CHRM4 PAM	M5 antag	CHRM5 agonist	M4 antag	CHRM5 PAM
O=C(CN1CCCC1=O)NC1CCCc2c1cnn2-c1cc(F)cc(F)c1 (stereo not given)	1	3	-7	4	-4	19*
COc1ccc(NC(=O)C2Cc3ccccc3O/C2=N\O)cc1 (stereo not given)	1	9	2	-4	-14	-2
O=S(=O)(c1ccccc1)C(Br)S(=O)(=O)c1ccccc1	0	-1	17	-1	-6	-3
CCN1CCCC1CNC(=O)c1ccc(Sc2ccccc2Cl)c([N+](=O)[O-])c1 (stereo not given)	4	-26	7	-14	97*	-29
CCO[C@H]1OC(C(=O)NCc2nc3ccccc3[nH]2)=C[C@@H](C2CC2)[C@@H]1CCCO	1	24*	2	1	-8	11
Cc1ccccc1OCc1nnc(SCc2nc3ccccc3c(=O)[nH]2)n1C	-1	-15	3	0	49*	-3
COc1ccc(NC(=O)CCNC(=O)C2CCN(S(=O)(=O)c3ccc(OC)cc3)CC2)cc1	0	-6	13	-3	4	-4
CCOC(=O)c1cnc2ccc(Br)cc2c1NCCO	1	20*	-2	3	-12	0
COc1ccc(N(Cc2nnc3n2CCCCC3)C(=O)Nc2ccccc2)cc1	1	1	6	2	2	3
Cc1ccn2c(NC(=O)c3ccccc3)c(-c3cccs3)nc2c1	17	-4	2	4	5	-10
CCC(=O)N1CCC1(C)C(=O)Nc1cccc2cccnc12 (stereo not given)	1	3	-8	1	-7	2
C/C(CC1CC(C)(C)OC1=O)=N\NC(N)=S (stereo not given)	0	7	-8	2	-2	15
Cc1ccc(NC(=O)CCNC(=O)c2ccco2)cc1F	0	3	13	-2	4	-1
COc1ccc([N+](=O)[O-])cc1NC(=O)C(C)OC(=O)CSC(C)C(=O)Nc1cc(C)on1 (stereo not given)	8	6	8	1	-23	-11
O=C(Nc1nc(-c2ccccc2)cs1)c1ccccc1NS(=O)(=O)c1ccc(F)cc1	16	-14	42*	8	31*	-20

Source: PubChem BioAssay
